In test [1] the target is T1, Histamine H4 receptor (Homo sapiens, UniProt Q9H3N8). Kind of test: Antagonist activity at human histamine H4 receptor expressed in Sf9 cells coexpressing RGS19 protein by steady-state GTPase assay. It counts as functional. The method in brief:
(§1)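 Antagonist-mode steady-state GTPase assay in Sf9 membranes: H1R coexpressed with RGS4; H2R as GsαS fusion; H3R coexpressed with Giα2/Gβ1γ2/RGS4; H4R as RGS19 fusion with Giα2/Gβ1γ2. […] MgCl2: H1R/H2R 1.0 mM, H3R/H4R 5.0 mM; H4R plus 100 mM NaCl. [γ-32P]GTP hydrolysis measured over 20 min at 25 °C. pKB from nonlinear sigmoidal fits; duplicate runs.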

The target of test [2] is T2, Histamine H2 receptor (Homo sapiens, UniProt P25021). The test can be described thus: Antagonist activity at human histamine H2 receptor expressed in Sf9 cells coexpressing GsalphaS protein by steady-state GTPase assay. It counts as functional. The method, boiled down: as §1
In test [3] the target is T3, Histamine H3 receptor (Homo sapiens, UniProt Q9Y5N1). The test can be described thus: Antagonist activity at human histamine H3 receptor expressed in Sf9 cells coexpressing Gialpha-2-Gbeta-1-gamma-2 and RGS4 proteins protein by steady-state GTPase assay. It counts as functional. The method in brief:
as §1

Test [4] addresses T1, Histamine H4 receptor. Kind of test: Agonist activity at human histamine H4 receptor expressed in Sf9 cells coexpressing RGS19 protein by steady-state GTPase assay. It counts as functional. The method in brief: (§2)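 Sf9 membranes (10-20 μg protein/tube), washed and resuspended in 10 mM Tris-HCl pH 7.4. H2R as hH2R-GsαS fusion; H3R coexpressed with Giα2, Gβ1γ2, RGS4; H4R as hH4R-RGS19 fusion with Giα2, Gβ1γ2. Buffer: 50 mM Tris/HCl pH 7.4, MgCl2 (H2R 1.0 mM; H3R/H4R 5.0 mM), 100 μM EDTA, 100 μM ATP, 100 nM GTP, 100 μM AppNHp, creatine phosphate/kinase, 0.2% BSA; H4R plus 100 mM NaCl.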

For test [5], the target named is T4, Histamine H1 receptor (Homo sapiens, UniProt P35367). The test can be described thus: Antagonist activity at human histamine H1 receptor expressed in Sf9 cells coexpressing RGS4 by steady-state GTPase assay. The test is classed as functional. The method in brief: as §1
The target in test [6] is T2, Histamine H2 receptor. The test can be described thus: Agonist activity at human histamine H2 receptor expressed in Sf9 cells coexpressing GsalphaS protein by steady-state GTPase assay. The test is classed as functional. The method in brief: as §2
In test [7] the target is T2, Histamine H2 receptor. Kind of test: Antagonist activity at human histamine H2 receptor expressed in Sf9 cells coexpressing GsalphaS protein by steady-state GTPase assay.
Test [8] deals with T1, Histamine H4 receptor. Particulars: Sf9.
Test [9] has as its target T4, Histamine H1 receptor. Kind of test: Agonist activity at human histamine H1 receptor expressed in Sf9 cells coexpressing RGS4 by steady-state GTPase assay. It counts as functional.
The target in test [10] is T2, Histamine H2 receptor. Kind of test: Agonist activity at human histamine H2 receptor expressed in Sf9 cells coexpressing GsalphaS protein at 1 mM by steady-state GTPase assay. The test is classed as functional.
For test [11], the target named is T3, Histamine H3 receptor. The test can be described thus: Agonist activity at human histamine H3 receptor expressed in Sf9 cells coexpressing Gialpha-2-Gbeta-1-gamma-2 and RGS4 proteins protein by steady-state GTPase assay. The test is classed as functional. The method, boiled down:
as §2

The source made the active and inactive calls. No cut-off for these calls is given here. Where only a bound is given, the exact number is not on record here.

The text below walks through data of ChEMBL document CHEMBL1154326 (J Med Chem, 2009).

By pKb is commonly meant the Kb on a negative log10 scale, so that one unit is a factor of ten. Low values mean a large Kb, high ones a small Kb. For orientation: EC50 means the midpoint of the concentration-response curve. Low readings indicate greater potency, high ones weaker potency.

T1 sequence (Q9H3N8 whole entry, the tested form may be a part): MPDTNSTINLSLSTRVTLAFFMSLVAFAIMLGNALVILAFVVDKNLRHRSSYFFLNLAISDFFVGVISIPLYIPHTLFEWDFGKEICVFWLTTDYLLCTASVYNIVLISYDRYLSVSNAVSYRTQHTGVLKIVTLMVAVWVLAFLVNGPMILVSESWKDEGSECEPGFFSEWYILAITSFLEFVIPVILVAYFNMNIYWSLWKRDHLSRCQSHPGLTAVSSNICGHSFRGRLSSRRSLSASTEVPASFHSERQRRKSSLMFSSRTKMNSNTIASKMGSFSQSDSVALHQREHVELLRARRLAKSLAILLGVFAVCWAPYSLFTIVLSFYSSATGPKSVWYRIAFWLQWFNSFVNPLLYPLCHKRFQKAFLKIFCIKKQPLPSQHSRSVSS
T2 sequence (P25021 whole entry): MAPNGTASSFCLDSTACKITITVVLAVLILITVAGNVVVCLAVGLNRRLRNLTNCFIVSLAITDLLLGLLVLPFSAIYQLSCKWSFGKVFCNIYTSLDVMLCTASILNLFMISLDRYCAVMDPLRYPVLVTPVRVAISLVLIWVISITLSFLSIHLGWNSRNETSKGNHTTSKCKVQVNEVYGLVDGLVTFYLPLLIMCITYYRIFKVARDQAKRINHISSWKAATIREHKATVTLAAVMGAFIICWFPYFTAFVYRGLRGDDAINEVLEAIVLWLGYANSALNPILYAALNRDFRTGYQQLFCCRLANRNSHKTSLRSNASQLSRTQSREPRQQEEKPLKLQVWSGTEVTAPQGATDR
T3 sequence (Q9Y5N1 whole entry): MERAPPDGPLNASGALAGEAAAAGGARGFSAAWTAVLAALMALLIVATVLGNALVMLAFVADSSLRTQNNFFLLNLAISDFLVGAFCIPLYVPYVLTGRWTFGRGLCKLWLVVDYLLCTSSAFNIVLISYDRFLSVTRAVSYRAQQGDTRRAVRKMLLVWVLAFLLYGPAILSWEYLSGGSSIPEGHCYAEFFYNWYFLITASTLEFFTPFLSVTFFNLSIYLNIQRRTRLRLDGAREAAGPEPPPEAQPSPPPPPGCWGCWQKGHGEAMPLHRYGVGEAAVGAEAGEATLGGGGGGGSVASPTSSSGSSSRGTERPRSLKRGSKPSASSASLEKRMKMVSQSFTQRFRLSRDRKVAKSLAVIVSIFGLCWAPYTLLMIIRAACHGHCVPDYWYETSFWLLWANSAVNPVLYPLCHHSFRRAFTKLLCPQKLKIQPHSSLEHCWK
T4 sequence (P35367 whole entry): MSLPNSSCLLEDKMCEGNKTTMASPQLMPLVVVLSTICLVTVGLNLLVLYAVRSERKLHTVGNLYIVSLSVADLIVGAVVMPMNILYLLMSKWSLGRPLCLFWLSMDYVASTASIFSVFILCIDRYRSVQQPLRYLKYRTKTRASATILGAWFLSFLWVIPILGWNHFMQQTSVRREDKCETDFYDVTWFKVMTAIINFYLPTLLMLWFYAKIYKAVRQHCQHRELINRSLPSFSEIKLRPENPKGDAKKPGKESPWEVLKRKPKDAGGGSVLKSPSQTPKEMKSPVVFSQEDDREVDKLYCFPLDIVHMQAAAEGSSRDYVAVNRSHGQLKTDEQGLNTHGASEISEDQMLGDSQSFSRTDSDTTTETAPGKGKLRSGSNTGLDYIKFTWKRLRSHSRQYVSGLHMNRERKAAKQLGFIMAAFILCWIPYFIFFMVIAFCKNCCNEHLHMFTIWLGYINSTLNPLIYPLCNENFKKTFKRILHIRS

For `N#C/N=C(/NCCCCCc1c[nH]cn1)NCCCc1ccccc1`, the negative logarithm of the Kb (pKb) in test [1] was found to be 6.96; in test [2] it was 5.28; in test [3] it was 6.55.
In test [4], `CC(C)CN/C(=N\C#N)NCCCCc1c[nH]cn1` showed an EC50 of 120 nM. In addition, the negative-log Kb (pKb) was under 5 in test [5], under 5 in test [2] and 5.47 in test [3].
Regarding `N#C/N=C(/NCCCc1c[nH]cn1)NCCSc1ccccc1`, the EC50 was 1290 nM in test [4] and 7240 nM in [6]. Also, in [2], the pKb was under 5.
`N#CNC(=NCCc1cnc[nH]1)NCCCC1CCCCC1` gave an EC50 in test [6] of 3890 nM.
For the molecule `NC(=O)/N=C(/NCCCCc1ccccc1)NCCCc1c[nH]cn1`, the pKb in test [1] turned out to be 6.33; in [3], 6.51.
In the case of `N#C/N=C(\NCCc1c[nH]cn1)NCCc1c[nH]c2ccccc12`, the negative-log Kb (pKb) in test [1] and in [7] was under 5 each time.
On to `N#C/N=C(/NCCCCc1c[nH]cn1)NCCCc1ccccc1`, for which the negative-log Kb (pKb) is under 5 in [5], 5.25 in test [2] and 5.64 in test [3].
Regarding `N#C/N=C(/NCCCc1c[nH]cn1)NCCC(c1ccccc1)c1ccccc1`, the negative-log Kb (pKb) in test [1] and in test [2] was under 5 throughout.
Molecule `N#C/N=C(/NCCCc1ccccc1)NCCc1c[nH]cn1` gave an EC50 in test [6] of over 10000 nM. Moreover, the pKb in test [5] was under 5; in test [1], under 5; in [3] it was 5.18.
Turning to `N#C/N=C(/NCCCCc1c[nH]cn1)NCCc1ccccc1`, in [4], the EC50 was 1100 nM. Also, the pKb in [2] was 5; in test [3], 5.82.
Regarding `N#C/N=C(\NCCCc1ccccc1)NCCCc1c[nH]cn1`, the EC50 in [4] is 759 nM; in [6] it was 14100 nM. Further, the results for the negative logarithm of the Kb (pKb) in test [2] and in test [3] were 5.25 and 5.72, respectively.
`N#CNC(=NCCCCc1cnc[nH]1)NCCCc1ccncc1` had an EC50 in test [4] of 2570 nM.
Regarding `NC(=O)N=C(NCCCCc1c[nH]cn1)NCCCc1ccccc1`, in [6], the 50% effective concentration (EC50) was 437 nM.
Turning to `N#C/N=C(/NCCCc1c[nH]cn1)NCCCC1CCCCC1`, the results for the negative-log Kb (pKb) in [1] and in test [2] were 5.82 and under 5, respectively.
With `CC(C)N/C(=N/C#N)NCCCCCc1c[nH]cn1`, the pKb in test [1] stood at 6.25; in test [2], 5.57; in [3] it was 6.47.
For `CCN/C(=N/C#N)NCCCCCc1c[nH]cn1`, in that order: 6.47, 5.37 and 6.92.
As to `N/C(=N/CCc1ccc(I)cc1)SCCCc1cnc[nH]1`, in [8], the Kinact was 13 nM.
Regarding `Cc1nc[nH]c1CCN` [4-METHYLHISTAMINE], the EC50 is 70.8 nM in test [4], 2880 nM in test [6] and 15800 nM in test [9]. Also, in [10], the result was inactive.
`CN/C(=N\C#N)NCCCCc1c[nH]cn1`: the EC50 in [4] was 955 nM. Further, the pKb in [5] is under 5; in [2], under 5; in [3] it was 5.68.
`N#C/N=C(/NCCCCc1c[nH]cn1)NCCCC1CCCCC1`: the pKb in [1] is 6.35; in test [2], under 5; in [3], 5.82.
The like results for `N#C/N=C(\NCCCCCc1c[nH]cn1)NCCSc1ccccc1` were, in that order, 6.85, 5.21 and 6.74.
For the molecule `N#C/N=C(/NCCCc1c[nH]cn1)NCCc1c[nH]c2ccccc12`, the outcome in test [10] was inactive. The negative logarithm of the Kb (pKb) was 5.37 in [1] and under 5 in test [2].
In [4], `CC(C)N/C(=N\C#N)NCCCCc1c[nH]cn1` had an EC50 of 331 nM. Besides, the pKb in test [5] is under 5; in test [2], under 5; in test [3], 5.49.
In the case of `CC(CCN/C(=N\C#N)NCCCCc1c[nH]cn1)c1ccccc1` (centres undefined), the results for the negative logarithm of the Kb (pKb) in test [5], in test [2] and in [3] were under 5, under 5 and 6.19, respectively.
For the molecule `N#CNC(=NCCCCc1cnc[nH]1)NCCCc1ccccc1`, the concentration giving a half-maximal response (EC50) in test [4] was 151 nM. In other words, the sub-micromolar range.
Molecule `N#C/N=C(/NCCCCc1c[nH]cn1)NCCCc1ccccn1` had a concentration giving a half-maximal response (EC50) in test [4] of 575 nM. The figures for the negative logarithm of the Kb (pKb) in [2] and in test [3] were 5.48 and 5.89, respectively.
`NC(=O)/N=C(/NCCCc1ccccc1)NCCc1c[nH]cn1` showed a half-maximal effective concentration (EC50) in [6] of 2000 nM. Further, the pKb is under 5 in test [5], 5.89 in test [1] and 8.42 in test [3].
As for `Cc1[nH]cnc1CSCCN/C(=N\C#N)NCCCc1ccccc1`, the pKb was under 5 in test [1] and 5.74 in [2].
For `N#C/N=C(\NCCCCc1ccccc1)NCCCCc1c[nH]cn1`, the negative logarithm of the Kb (pKb) in test [1] was 6.34; in test [2], 5.03; in [3], 5.54.
For `CC(C)CN/C(=N\C#N)NCCCCCc1c[nH]cn1`, in that order: 6.51, under 5 and 6.57.
For the molecule `N=C(NCCCc1c[nH]cn1)NS(=O)(=O)CCc1ccccc1`, in [6], the EC50 is 12000 nM. In addition, the results for the pKb in [1] and in [3] were 5.85 and 6.57, respectively.
`N#C/N=C(\NCCSc1ccccc1)NCCc1c[nH]cn1`: the figures for the negative-log Kb (pKb) in test [1] and in [2] were 5.05 and under 5, respectively.
The like results for `N#C/N=C(/NCCc1c[nH]cn1)NCCC(c1ccccc1)c1ccccc1` were, in that order, under 5 and under 5.
Take `N#C/N=C(/NCCCCc1c[nH]cn1)NCCCc1ccncc1`: the pKb worked out at 5.11 in test [2] and 6.11 in [3].
As to `N#C/N=C(/NCCCCc1c[nH]cn1)NCCC(c1ccccc1)c1ccccc1`, the results for the pKb in test [1] and in [2] were 5.6 and 5, respectively.
As to `NC(=O)NC(=NCCCc1cnc[nH]1)NCCCc1ccccc1`, the half-maximal effective concentration (EC50) in [6] was 646 nM. This counts as sub-micromolar.
On to `N#C/N=C(/NCCCCc1ccccc1)NCCc1c[nH]cn1`, for which the half-maximal effective concentration (EC50) in test [4] was over 10000 nM. Besides, the negative-log Kb (pKb) in test [2] and in test [7] was under 5 each time.
Turning to `N#C/N=C(\NCCc1ccccc1)NCCc1c[nH]cn1`, the result in test [10] was inactive. In [1], this molecule had a negative-log Kb (pKb) of 5.18.
Turning to `N#C/N=C(/NCCCCc1c[nH]cn1)NCCc1c[nH]c2ccccc12`, the results for the pKb in test [1], in test [2] and in test [3] were 5.8, under 5 and 6.77, respectively.
On to `N#C/N=C(/NCCCC1CCCCC1)NCCc1c[nH]cn1`, for which the pKb in test [1] was 5.57.
As for `N#C/N=C(/NCCCCc1c[nH]cn1)NCCCc1ccc(F)cc1`, the pKb turned out to be 6.59 in test [1], 5.28 in test [2] and 6.11 in test [3].
`N#C/N=C(\NCCCCc1ccccc1)NCCCc1c[nH]cn1` showed an EC50 in test [6] of 8910 nM. The pKb in test [1] was found to be 5.22; in test [2], 5.03.
As to `Cc1ccc(S(=O)(=O)NC(=N)NCCCc2c[nH]cn2)cc1`, the midpoint of the response in [6], the EC50, lay at 12000 nM. Besides, the pKb in [5] is under 5; in test [1], 5.85; in test [3], 6.11.
For the molecule `CN/C(=N\C#N)NCCCCCc1c[nH]cn1`, the pKb stood at 6.54 in [1], 5.66 in test [2] and 6.38 in test [3].
Turning to `NC(=O)/N=C(\NCCCCc1c[nH]cn1)NCCCc1ccccc1`, the result in [4] was inactive. Also, the pKb in test [1] was 7.07; in [3] it was 6.44.
For the molecule `Cc1[nH]cnc1CSCCN/C(=N/C#N)NCCC(c1ccccc1)c1ccccc1`, the concentration for a half-maximal effect (EC50) in test [4] was over 10000 nM. In test [7], this molecule yielded a negative logarithm of the Kb (pKb) of 5.8.
With `N#C/N=C(/NCCCc1c[nH]cn1)NCCc1ccccc1`, the result in test [10] was inactive. Further, the negative-log Kb (pKb) in test [1] is 5.32; in test [2], under 5.
Consider `NC(=O)NC(=NCCCc1cnc[nH]1)NCCCCc1ccccc1`, for which a half-maximal response in [6] (EC50) required 380 nM. This lies in the sub-micromolar range.
In test [2], `N#C/N=C(\N)NCCCCc1c[nH]cn1` came in with a pKb of under 5.
Regarding `N#CNC(N)=NCCCCc1cnc[nH]1`, the concentration giving a half-maximal response (EC50) was 170 nM in test [4] and 251 nM in test [11].
With `N#C/N=C(/NCCCCc1c[nH]cn1)NCCCc1cccnc1`, the EC50 in test [4] was 1200 nM. The pKb in test [2] came out at 5.92; in [3], 6.19.
With `NC(=O)/N=C(/NCCCc1ccccc1)NCCCc1c[nH]cn1`, the negative-log Kb (pKb) in test [5] was under 5; in test [1], 6.77; in test [3], 6.23.
`CC(CCNC(=NCCCCc1cnc[nH]1)NC#N)c1ccccc1` (centres undefined) had an EC50 in test [4] of 141 nM. That is a sub-micromolar value.
As for `CCN/C(=N\C#N)NCCCCc1c[nH]cn1`, the EC50 in test [4] is 708 nM. For the same molecule, the negative logarithm of the Kb (pKb) was under 5 in test [5], under 5 in [2] and 5.54 in [3].
